These results are taken from ChEMBL document CHEMBL2346611, “Preliminary structure-activity relationships and biological evaluation of novel antitubercular indolecarboxamide derivatives against drug-susceptible and drug-resistant Mycobacterium tuberculosis strains” (J Med Chem, 2013).

Experiment [1] concerns Mycobacterium tuberculosis. In words: Antitubercular activity against Mycobacterium tuberculosis H37Rv by microplate Alamar Blue assay. In kind it is functional. Put shortly: (§1)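 Mycobacterium tuberculosis strains were used: H37Rv, and clinical strains from KwaZulu-Natal (MDR KZN494 and V2475; XDR TF274 and R506). Growth was read by microplate Alamar Blue assay. MIC is the lowest drug concentration giving at least a 90% reduction of the bacterial growth signal. Values are the average of three individual measurements.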
(In general: Alamar Blue is a resazurin reagent that responds to reducing activity.)

Experiment [2] relates to Vero. In words: Cytotoxicity against african green monkey Vero cells by microplate Alamar Blue assay. In kind it is cell-based. The note with it: Chlorocebus sabaeus. In a few lines: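 Cytotoxicity was measured on Vero cells in microplate Alamar Blue assay format.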
The subject of experiment [3] is Mycobacterium tuberculosis. In words: Antitubercular activity against Mycobacterium tuberculosis H37Rv in 300 mg/kg, po dosed Balb/c mouse serum measured after 7 days by serum inhibition titration based microplate Alamar Blue assay. In kind it is functional, organism-based. Further details: dose 300 mg/kg. In a few lines: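 Six-week-old female BALB/c mice got a single oral gavage of 100 or 300 mg/kg, ground to a suspension in 0.5% carboxymethyl cellulose. Controls were isoniazid 10 mg/kg and vehicle. Cardiac blood was taken at 15, 30 and 60 min and serum separated. Serum was two-fold serially diluted, 10^4 CFU H37Rv added, incubated 7 days and read by MABA.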

The nature of experiment [4]: Selectivity index, ratio of IC50 for african green monkey vero cells to MIC90 for Mycobacterium tuberculosis H37Rv. The experiment is classed as functional.
Experiment [5] deals with Mycobacterium tuberculosis. In words: Antitubercular activity against drug-susceptible Mycobacterium tuberculosis V4207 by microplate Alamar Blue assay. In kind it is functional.
Experiment [6] concerns Mycobacterium tuberculosis. Put plainly: Antitubercular activity against Mycobacterium tuberculosis H37Rv after 21 days by spectrophotometric analysis. The experiment is classed as functional. The note with it: 504 h.
Experiment [7] concerns Mycobacterium tuberculosis. In words: Ratio of isoniazid MIC to compound MIC for Mycobacterium tuberculosis H37Rv. The experiment is classed as functional.
The subject of experiment [8] is Mycobacterium tuberculosis. In words: Antitubercular activity against Mycobacterium tuberculosis H37Rv. In kind it is functional. In a few lines: as §1

≈ marks a conversion by molar mass, not a printed value. Calls of active or inactive are those of the source. The rule behind the calls is not given here.

As to `Cc1cc(C)c2cc(C(=O)NCC3CCCCC3)[nH]c2c1`, the MIC90 (commonly an inhibitory concentration at the 90% level, which refers to growth in some studies and to a panel of isolates in others) in experiment [1] amounted to 0.88 µM (≈ 0.25 µg/mL). The IC50 – broadly, the concentration at which inhibition is half-maximal – in experiment [2] was more than 200 µM. As for `Cc1cc(C)c2cc(C(=O)NC3CC4CCC3C4)oc2c1` (stereo not given), the MIC90 in experiment [1] is 113 µM (≈ 32 µg/mL). Same read-out and setting: to `Cc1cc(C)c2cc(C(=O)NC3CCCCCC3)oc2c1` belongs 56 µM (≈ 16 µg/mL); to `O=C(NC12CC3CC(CC(C3)C1)C2)c1cc2cc(Cl)ccc2o1`, not below 388 µM; to `Cc1cc(C)c2cc(C(=O)NC3CCCN(C)CC3)[nH]c2c1` (stereo not given), 428 µM (≈ 128 µg/mL). `O=C(NC1CCCCCCC1)c1cc2c(F)cc(F)cc2[nH]1` yielded an MIC90 in experiment [1] of 0.1 µM (≈ 0.0306 µg/mL). The same measure, in the same setting: as for `Cc1cc(C)c2cc(C(=O)N3CCCCC3)[nH]c2c1`, the figure is more than 499 µM; as for `Cc1cc(C)c2cc(C(=O)NC3CCCCC3)n(C)c2c1`, 450 µM (≈ 128 µg/mL). On to `Cc1cc(C)c2cc(C(=O)NC3CCCCCCC3)[nH]c2c1`, for which, in experiment [3], the result was Active. Further, the “Selectivity Index” value in experiment [4] came out at 4100. The MIC90 in experiment [1] came out at 0.013 µM (≈ 0.00388 µg/mL); in experiment [5], 0.026 µM (≈ 0.00776 µg/mL). For the same compound, it took 54 µM to reach half-maximal inhibition in experiment [2] (IC50).

Take `Cc1cc(C)c2c(C(=O)NC3C4CC5CC(C4)CC3C5)c[nH]c2c1` (stereo not given): the MIC90 in experiment [1] came to 200 µM (≈ 64.5 µg/mL).

In experiment [1], `Cc1cc(C)c2nc(C(=O)NC34CC5CC(CC(C5)C3)C4)[nH]c2c1` gave an MIC90 of 0.39 µM (≈ 0.126 µg/mL).

For `Cc1cc(C)c2cc(C(=O)NC34CC5CC(CC(C5)C3)C4)[nH]c2c1`, in experiment [3], the result was inactive. Further, the “Selectivity Index” value in experiment [4] is more than 16600. Moreover, in experiment [1], the MIC90 is 0.012 µM (≈ 0.00387 µg/mL). In experiment [2], this compound gave an IC50 of more than 200 µM.

Regarding `Cc1cc(C)c2cc(C(=O)Nc3ccncc3)[nH]c2c1`, in experiment [1], the MIC90 worked out at 240 µM (≈ 63.7 µg/mL). In experiment [6], `O=[N+]([O-])c1cn2c(n1)OC[C@@H](OCc1ccc(OC(F)(F)F)cc1)C2` [PRETOMANID] registered an MIC90 of 0.04 µM (≈ 0.0144 µg/mL). Compound `Cc1cc(C)c2c(C(=O)NC3CCCCCCC3)c[nH]c2c1` displayed an MIC90 in experiment [1] of 200 µM (≈ 59.7 µg/mL). Same read-out and setting: to `Cc1cc(C)c2cc(C(=O)NC3CCCCCCC3)oc2c1` belongs 27 µM (≈ 8.08 µg/mL); to `O=C(NC1CCCCCC1)c1cc2c(F)cc(F)cc2[nH]1`, 0.86 µM (≈ 0.251 µg/mL). Same read-out and setting: as for `O=C(NC1CCCCC1)c1cc2ccccc2[nH]1`, the figure is more than 528 µM; as for `O=C(NC12CC3CC(CC(C3)C1)C2)c1cc2ccc(O)cc2[nH]1`, 13 µM (≈ 4.04 µg/mL). Still for that read-out and setting: to `NNC(=O)c1ccncc1` [ISONIAZID] belongs 0.29 µM (≈ 0.0398 µg/mL); to `Cc1cc(C)c2cc(C(=O)NC3CC3)[nH]c2c1`, 561 µM (≈ 128 µg/mL); to `Cc1cc(C)c2cc(C(=O)NC3CCN(C)CC3)[nH]c2c1`, 448 µM (≈ 128 µg/mL). `O=C(NC12CC3CC(CC(C3)C1)C2)c1cc2cc(Cl)ccc2[nH]1` returned an MIC90 in experiment [1] of 0.38 µM (≈ 0.125 µg/mL). `Cc1ccc(NC(=O)c2cc3ccccc3[nH]2)cc1F` came in with an MIC90 in experiment [1] of 477 µM (≈ 128 µg/mL). In experiment [1], `COc1cc2[nH]c(C(=O)NC3CCCCCCC3)cc2cn1` had an MIC90 of 6.6 µM (≈ 1.99 µg/mL). The same measure, in the same setting: to `Cc1cc(C)c2c(C(=O)NC3CCCCCC3)c[nH]c2c1` belongs 200 µM (≈ 56.9 µg/mL). With `O=C(NC1CCCCCCC1)c1cc2cc(Cl)ccc2o1`, the MIC90 in experiment [1] came to 26 µM (≈ 7.95 µg/mL).

In experiment [1], `Cc1cc(C)c2cc(C(=O)Nc3ccc(C)c(F)c3)[nH]c2c1` had an MIC90 of 1.7 µM (≈ 0.504 µg/mL). Further, the IC50 in experiment [2] is more than 200 µM. Take `Cc1cc(C)c2cc(C(=O)NC3CCCCCC3)[nH]c2c1`: the result in experiment [3] was inactive. Moreover, the “Selectivity Index” value in experiment [4] was more than 3600. Moreover, in experiment [7], the Ratio was found to be 5. Moreover, the MIC90 in experiment [1] was 0.055 µM (≈ 0.0156 µg/mL); in experiment [5] it was 0.11 µM (≈ 0.0313 µg/mL). In experiment [2], this compound came in with an IC50 of more than 200 µM. For the compound `Cc1cc(C)c2nc(C(=O)NC3CCCCCCC3)[nH]c2c1`, the MIC90 in experiment [1] stood at 1.7 µM (≈ 0.509 µg/mL). Take `CCCCCCNC(=O)c1cc2c(C)cc(C)cc2o1`: in experiment [1], the MIC90 is 59 µM (≈ 16.1 µg/mL). The same measure, in the same setting: to `Cc1cc(C)c2nc(C(=O)NC3CCCCCC3)[nH]c2c1` belongs more than 224 µM.

In experiment [1], `Cc1cc(C)c2cc(C(=O)NC34CC5CC(CC(C5)C3)C4)oc2c1` had an MIC90 of 3.1 µM (≈ 1 µg/mL). For the compound `Cc1cc(C)c2cc(C(=O)NC3CCN(C(C)C)CC3)[nH]c2c1`, the MIC90 in experiment [1] worked out at 204 µM (≈ 63.9 µg/mL). `COc1nc2ccc(Br)cc2cc1[C@@H](c1ccccc1)[C@@](O)(CCN(C)C)c1cccc2ccccc12` [BEDAQUILINE] showed an MIC90 in experiment [8] of 0.05 µM (≈ 0.0278 µg/mL). `COc1cc2[nH]c(C(=O)NC34CC5CC(CC(C5)C3)C4)cc2cn1`: the MIC90 in experiment [1] came out at 1.5 µM (≈ 0.488 µg/mL). For `Cc1cc(C)c2cc(C(=O)Nc3ccccc3)[nH]c2c1`, the MIC90 in experiment [1] came out at 3.8 µM (≈ 1 µg/mL). In experiment [2], the 50% inhibitory concentration (IC50) was more than 200 µM. As to `COc1ccc2cc(C(=O)NC34CC5CC(CC(C5)C3)C4)[nH]c2c1`, in experiment [1], the MIC90 came out at 0.77 µM (≈ 0.25 µg/mL).

`Cc1cc(C)c2nc(C(=O)NC3C4CC5CC(C4)CC3C5)[nH]c2c1` (stereo not given): in experiment [1], the MIC90 amounted to 1.5 µM (≈ 0.485 µg/mL). On the same count and under the same terms, to `Cc1cc(C)c2cc(C(=O)N(C)C3CCCCC3)[nH]c2c1` belongs 450 µM (≈ 128 µg/mL). For `Cc1cc(C)c2cc(C(=O)NC3CCCCC3)[nH]c2c1`, the MIC90 in experiment [1] and in experiment [5] was 0.93 µM (≈ 0.251 µg/mL) each time. In addition, the IC50 in experiment [2] is more than 200 µM. Regarding `Cc1cc(C)c2cc(C(=O)NC3C4CC5CC(C4)CC3C5)[nH]c2c1` (stereo not given), in experiment [3], the outcome was inactive. Besides, the “Selectivity Index” value in experiment [4] is reported as more than 16600. In experiment [1], this compound registered an MIC90 of 0.012 µM (≈ 0.00387 µg/mL). The IC50 in experiment [2] was more than 200 µM.

As to `O=C(NC1CCCCCC1)c1cc2c(C(F)(F)F)cc(C(F)(F)F)cc2[nH]1`, the MIC90 in experiment [1] was found to be 0.64 µM (≈ 0.251 µg/mL).

`O=C(NC1CCCCCCC1)c1cc2c(C(F)(F)F)cc(C(F)(F)F)cc2[nH]1` had an MIC90 in experiment [1] of 0.04 µM (≈ 0.0163 µg/mL).

`Cc1cc(C)c2c(C(=O)NC34CC5CC(CC(C5)C3)C4)c[nH]c2c1`: the MIC90 in experiment [1] was found to be 200 µM (≈ 64.5 µg/mL).
